In one data set the test system is SET-2 xenografts. In words: Subcutaneous SET-2 model of megakaryoblastic leukemia. The class given is in vivo, mouse. The settings on record: d18. In a few lines:
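Female SCID-beige mice (9 weeks; n=12 per group) were implanted s.c. with 5 × 10^6 SET-2 cells in Matrigel. From d33 post-implantation, they were dosed orally for 19 days (d0–d18), with separate doses at least 8 h apart. Tumor volume was measured by caliper as (w²×l)/2, and tumors were weighed at the end. Synergy was assessed by Clarke's CI, with <0 counted as synergy. Statistics used ANOVA/Dunnett.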

A further data set has as its system MOLM-13 s.c. xenografts. In words: Subcutaneous MOLM-13 xenograft model. The note with it: for reduction in tumor weight: d7. The class given is in vivo, mouse. A digest of the protocol: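 Female SCID mice (n=12 per group) were given 5 × 10^6 MOLM-13 cells s.c. with Matrigel. Treatment started on d11 and ran 8 days, all oral: 50 mg/kg pacritinib daily in the evenings and 75 mg/kg pracinostat every other day. On the last day, tumors were excised and weighed. Metastases to lungs, breast fat-pad and lymph nodes were counted. Statistics used ANOVA/Dunnett.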

A short description of data set [1]: Pharmacokinetic analysis of pracinostat and pacritinib in plasma. The class given is in vivo, mouse. The note with it: d14 vs d1.
The subject of a further data set is MCP-1. In words: Plasma cytokine/chemokine analysis in SET-2 tumor-bearing mice. The class given is in vivo, mouse. The settings on record: d18. A digest of the protocol:
(§1)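 Plasma came from female SCID-beige mice bearing s.c. SET-2 tumors (5 × 10^6 cells) that had been dosed orally with the test compounds in the efficacy study. It was collected on d18, 3 h post-dose. A Luminex 32-plex mouse cytokine/chemokine panel measured the analytes. Comparators were uninoculated naive mice and vehicle-treated tumor-bearing mice.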

Data set [2] deals with IL-6, IP-10, KC and MIP-1α. The data set is described as above. The class given is in vivo, mouse. A digest of the protocol: as §1
A further data set concerns pSTAT5 in SET-2 tumors. In words: pSTAT5 levels in SET-2 tumors after chronic treatment. The settings on record: end of study. Format: in vivo, mouse. A digest of the protocol: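 SET-2 s.c. tumors came from female SCID-beige mice dosed orally d0–d18. They were excised on the last treatment day, 3 h post-dose, and lysed. pSTAT5 was measured by western blot and compared with vehicle-treated animals.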

Data set [3] relates to pFLT3, FLT3 in MOLM-13 tumors. In words: Western blot analysis of MOLM-13 tumors. The note with it: chronic treatment with pacritinib alone, d7. The class given is in vivo, mouse. (In general: A western blot detects proteins with antibodies after separation by electrophoresis.)
Data set [4] can be described thus: Toxicokinetic studies in mice, single agent. The class given is in vivo. The note with it: data not shown.
Data set [5] deals with panel of 11 AML cell lines. Nature of the data set: Cell proliferation assay. The class given is cell-based. The note with it: Homo sapiens, 48 h, read-out: IC50 on cell proliferation. In a few lines: (§2)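 Cells were seeded at a predetermined optimal density in log phase and rested 2 h before treatment. They were then exposed for 48 h to test compound in 9 serial-dilution steps from 10 μM to 1.5 nM, with 0.1% solvent. Viability was read by CellTiter-Glo luminescence. At least three independent experiments were run in triplicate, and IC50 came from curve fitting.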

The next data set concerns HL-60. Nature of the data set: Cell proliferation assay and in vitro synergy. The class given is cell-based. The settings on record: Homo sapiens, HL-60, 48 h, read-out: IC50 on cell proliferation. In a few lines:
as §2

Data set [6] deals with pJAK2, JAK2, pSTAT5 and STAT5 in JAK2^V617F mutant cells (HEL92.1.7 and SET-2). Nature of the data set: Western blot of JAK-STAT signaling. Format: cell-based, human. The note with it: 125–500 nM for 24 h. In a few lines: (§3)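 Cells were treated with test compound at 125–500 nM for 24 h, then lysed. Western blots of 25 μg total lysate were probed for pJAK2 (Y1007/1008), JAK2, pSTAT5 (Y694) and STAT5. JAK2V617F lines were compared with JAK2 wt lines.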

The test system of data set [7] is pJAK2, JAK2, pSTAT5 and STAT5 in JAK2 wt 32D cells. Nature of the data set: Western blot of JAK-STAT signaling. Format: cell-based, murine. The note with it: 125–500 nM for 24 h. A digest of the protocol:
as §3

The subject of data set [8] is pJAK2, JAK2, pSTAT5 and STAT5 in JAK2 wt KARPAS 1106-P cells. Nature of the data set: Western blot of JAK-STAT signaling. The class given is cell-based. The note with it: data not shown. A digest of the protocol:
as §3

Data set [9] deals with pFLT3 (Y591) in MV4-11 cells (FLT3-ITD). Nature of the data set: Western blot of FLT3 signaling. Format: cell-based, human. The note with it: 500 nM, 24 h. In a few lines:
(§4)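 Cells were treated with test compound at graded concentrations for 24 h, then lysed. Western blots loaded 50 μg total lysate for pFLT3 (Y591) and FLT3, and 25 μg for the other proteins. Other antibodies were pSTAT5 (Y694) and STAT5. FLT3-ITD lines were compared with wt-FLT3 RS4;11 cells.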

The test system of data set [10] is pFLT3 (Y591) in MOLM-13 cells (FLT3-ITD). Nature of the data set: Western blot of FLT3 signaling. Format: cell-based, human. The note with it: 500 nM, 24 h. In a few lines:
as §4

Data set [11] deals with pFLT3, FLT3 and pSTAT5 in RS4;11 cells (wt FLT3). Nature of the data set: Western blot of FLT3 signaling. Format: cell-based, human. The settings on record: RS4;11, 24 h, compared with FLT3-ITD cell lines. A digest of the protocol: as §4
Another data set concerns MV4-11 xenografts. In words: Subcutaneous MV4-11 xenograft model. Format: in vivo, mouse. In a few lines:
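Female BALB/c nude mice (8–10 weeks; n=10 per group) were implanted s.c. in the right flank with 1 × 10^7 MV4-11 cells in serum-free medium mixed 1:1 with Matrigel. From d9, they received 25 or 50 mg/kg per day by oral gavage (10 ml/kg) for 21 days. Tumor volume was measured by caliper as (w²×l)/2. Statistics used ANOVA/Bonferroni.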

In a further data set the test system is HEL92.1.7 xenografts. Nature of the data set: Subcutaneous HEL92.1.7 xenograft model. The class given is in vivo, mouse. The note with it: HEL92.1.7 model, 75 or 125 mg/kg every other day for 17 days. A digest of the protocol: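 Female BALB/c nude mice (8–10 weeks; n=5 per group) were implanted s.c. in the right flank with 5 × 10^6 HEL92.1.7 cells in serum-free medium mixed 1:1 with Matrigel. From d18, they were dosed by oral gavage (10 ml/kg) at 75 or 125 mg/kg every other day for 17 days. Tumor volume was measured by caliper as (w²×l)/2.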

For data set [12], the system named is HL-60 cells engrafted orthotopically. In words: Orthotopic AML model. Format: in vivo, mouse. A digest of the protocol: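 Female SCID mice (n=6 per group) received 1 × 10^7 HL-60 cells i.v. in 100 μl serum-free medium. From d30, once disease was established, they were dosed with 125 mg/kg test compound thrice weekly by oral gavage at 10 ml/kg. Paralysis symptoms were scored. Blood counts were taken from tail blood with a hematology analyzer and compared with age-matched uninoculated SCID mice. Statistics used ANOVA/Bonferroni.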

Where [13] appears, read: pacritinib 150 mg/kg twice daily.

In the case of `C1=C/COCc2cc(ccc2OCCN2CCCC2)Nc2nccc(n2)-c2cccc(c2)COC/1` [pacritinib], in the data set on SET-2 xenografts (setting [13]), the “TGI (tumor volume)” value came to 61% and the “TGI on the basis of tumor weight” value stood at 47%. For the same compound, in the data set with MOLM-13 s.c. xenografts (pacritinib 50 mg/kg daily), the “reduction in tumor weight” value was found to be 14.7%. In the data set on MOLM-13 s.c. xenografts (single-agent pacritinib), the “reduction of metastatic incidences” value is on record as 60%. For the same compound, in data set [1] (pacritinib), the “increase in AUC after chronic dosing in combination” value is given as “approximately four-fold” and the “increase in Cmax after chronic dosing in combination” value was “approximately two-fold”. For the same compound, in the data set on MCP-1 (pacritinib single agent), the “reduction of plasma MCP-1 levels” value was 10%. The “plasma IL-6, IP-10, KC and MIP-1α” value in data set [2] (single-agent pacritinib) is on record as “normalization”. Moreover, the “decrease of pSTAT5 levels in tumors” value in the data set on pSTAT5 in SET-2 tumors (pacritinib 150 mg/kg twice daily, 3 h post dose) is on record as “about 50%”. Moreover, the “total levels of FLT3 in tumors” value in data set [3] is given as “increased expression total levels of FLT3 significantly”. For the same compound, the “increase in exposure following repeated dosing” value in [4] is given as “two-fold”.
Turning to `CCCCc1nc2cc(/C=C/C(=O)NO)ccc2n1CCN(CC)CC` [pracinostat], the figures for the IC50 (in data set [5]; in the data set on HL-60) were 70 to 560 nM and 70 nM, respectively. Moreover, the “pJAK2 (Y1007/08) and pSTAT5 (Y694) levels, total JAK2 and STAT5 protein” value in data set [6] was “decreased”. Further, the “pJAK2, JAK2, pSTAT5 and STAT5 protein levels” value in data set [7] and in data set [8] was “remained unaffected” throughout. In addition, the “pFLT3 (Y591) level” value in data set [9] and in data set [10] was “near-total ablation” in each case. In [11], the “levels of pFLT3 and FLT3, and pSTAT5” value is on record as “reduced, but to a lesser extent”. The “Complete tumor regression at the end of the treatment” value with MV4-11 xenografts (50 mg/kg per day for 21 days) is listed as 6 out of 10. In addition, the “maximum body weight loss” value in the data set with MV4-11 xenografts (MV4-11 model, 25 or 50 mg/kg per day for 21 days) came to 7%; in the data set on HEL92.1.7 xenografts, 4.7%. In [12] (125 mg/kg thrice weekly), the numbers of platelets result is listed as “without significantly reducing”. In addition, in data set [12] (125 mg/kg thrice weekly from d30), the “delay of the disease onset” value amounted to 17 days. Further, the “blood counts (white blood counts, lymphocyte counts)” value in data set [12] (125 mg/kg thrice weekly, d15 of the study) was “normalizing blood counts to the levels of disease-free mice”. Besides, the “reduction of death caused by progressive AML” value in data set [12] (125 mg/kg thrice weekly, study d24) was 50%. Further, the “TGI on the basis of tumor weight” value in the data set on SET-2 xenografts (pracinostat 75 mg/kg q.o.d) worked out at 42.5%. The “reduction in tumor weight” value with MOLM-13 s.c. xenografts (pracinostat 75 mg/kg q.o.d) is on record as 19.2%. The “reduction of metastatic incidences” value in the data set with MOLM-13 s.c. xenografts (single-agent pracinostat) was found to be 50%. In addition, the “pharmacokinetic parameters after 14 days of co-administration with pacritinib” value in data set [1] (pracinostat) is “similar”. Moreover, in the data set on MCP-1 (pracinostat single agent), the “reduction of plasma MCP-1 levels” value came to 40%. Moreover, in [2] (single-agent pracinostat), the “plasma IL-6, IP-10, KC and MIP-1α” value was “normalization”. In the data set with pSTAT5 in SET-2 tumors (pracinostat 75 mg/kg every other day), the “pSTAT5 levels in tumors compared with vehicle treated animals” value is “increased pSTAT5 levels”.

For the origin of these results see PMC3366067 (Blood Cancer Journal, 2012).
